The values that follow come from ChEMBL document CHEMBL1127362, “Synthesis and pharmacological evaluation of isoindolo[1,2-b]quinazolinone and isoindolo[2,1-a]benzimidazole derivatives related to the antitumor agent batracylin” (J Med Chem, 1994).

One assay is filed under the species Rattus norvegicus. As to the kind of experiment: Nuclear count minus the highest cytoplasmic count determined in rat hepatocytes for each cell. The assay is classed as functional, Hepatocyte. The procedure, abridged:
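Hepatocytes isolated from F-344 rats (220–300 g), ~5 × 10⁶ cells seeded on coverslips; after 2 h washed, refed with serum-free Williams medium E and exposed together to 10 μCi/mL tritiated thymidine (50–90 Ci/mmol) plus compound in DMSO. Autoradiography after 18–20 h; 20 cells counted per slide, triplicate per concentration, mean ± SD of two experiments. Positive requires net grains >0 with dose response.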

A further assay deals with CCRF-CEM. The experiment in a line: Tested for the inhibitory activity against CCRF CEM T- cell leukemia cells. Format: functional, cell-based. The settings on record: Homo sapiens. In short, it runs like this: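 MTT microtiter tetrazolium assay; CCRF CEM cells seeded at 30 000 cells/well and allowed to attach. Each dose tested in four replicate plates, each with eight DMSO-only control wells.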

Assay [1] relates to DNA topoisomerase II (Bos taurus). As to the kind of experiment: Relative potency to cause 90% of topoisomerase II-mediated cleavage of liner 8.4-kb YEPG DNA.

As usually defined, the IC50 is the concentration at which inhibition is half-maximal. `Cc1cccc(N2C(=O)c3ccccc3C2=O)c1[N+](=O)[O-]` gave a Net grain counts in the assay filed under Rattus norvegicus of -4.1. The compound also returned an IC50 in the assay on CCRF-CEM of more than 200 µM. In assay [1], this compound had a Relative activity of 0.
Compound `COc1cc([C@@H]2c3cc4c(cc3[C@@H](O[C@@H]3O[C@@H]5CO[C@@H](C)O[C@H]5[C@H](O)[C@H]3O)[C@H]3COC(=O)[C@H]23)OCO4)cc(OC)c1O` [ETOPOSIDE] returned a Net grain counts in the assay listed under Rattus norvegicus of -7.5. The compound also yielded an IC50 in the assay with CCRF-CEM of 0.002 µM.
As for `Cc1cccc(N)c1N1C(=O)c2ccccc2C1=O`, the Net grain counts in the assay filed under Rattus norvegicus is -8.7. In the assay with CCRF-CEM, the IC50 came to 71 µM. The same compound returned a Relative activity in assay [1] of 0.
`O=C1c2ccccc2-c2nc3ccc(O)cc3n21`: the IC50 in the assay with CCRF-CEM was more than 200 µM. The Relative activity in assay [1] turned out to be 0.
The compound `O=C1c2ccccc2C2=Nc3ccncc3CN12` had a Net grain counts in the assay filed under Rattus norvegicus of -5.2. In the assay on CCRF-CEM, the IC50 amounted to 102 µM. In assay [1], the Relative activity came out at 0.1.
`O=C1c2ccccc2-c2nc3ccncc3n21` had a Net grain counts in the assay listed under Rattus norvegicus of -10.5. This compound also registered an IC50 in the assay with CCRF-CEM of more than 200 µM. In addition, in assay [1], the Relative activity worked out at 0.
Taken in the same sequence, the figures for `Cc1cccc2nc3n(c12)C(=O)c1ccccc1-3` were -3.7, more than 200 µM and 0.
The corresponding values for `Cc1cccc2c1nc1n2C(=O)c2ccccc2-1` are -3.5, more than 200 µM and 0.
The compound `COc1ccc2nc3n(c2c1)C(=O)c1ccccc1-3` registered a Net grain counts in the assay filed under Rattus norvegicus of -3.6. In the assay with CCRF-CEM, this compound returned an IC50 of more than 200 µM. The Relative activity in assay [1] came out at 0.
On to `Nc1ccc2nc3n(c2c1)C(=O)c1ccccc1-3`, for which the Net grain counts in the assay filed under Rattus norvegicus is listed as -4.4. This compound also showed a concentration for half-maximal inhibition (IC50) with CCRF-CEM of more than 200 µM. The compound also registered a Relative activity in assay [1] of 0.
For the compound `Nc1ccc2c(c1)CN1C(=O)c3ccccc3C1=N2` [DANIQUIDONE], the Net grain counts in the assay filed under Rattus norvegicus turned out to be 93.1. The IC50 in the assay on CCRF-CEM worked out at 14 µM.
Regarding `O=C1c2ccccc2C2=Nc3ccccc3CN12`, in the assay listed under Rattus norvegicus, the Net grain counts is -4.5. The compound also gave an IC50 in the assay with CCRF-CEM of 60 µM. In assay [1], this compound yielded a Relative activity of 1.
For the compound `O=C1c2ccccc2C2=Nc3ccc([N+](=O)[O-])cc3CN12`, the Net grain counts in the assay listed under Rattus norvegicus stood at 10.5. The same compound had an IC50 with CCRF-CEM of more than 150 µM. The compound further showed a Relative activity in assay [1] of 0.
The corresponding values for `COc1ccc(N)c(N2C(=O)c3ccccc3C2=O)c1` are -8.9, more than 200 µM and 0.
For `O=C1c2ccccc2-c2nc3ccccc3n21`, in the assay listed under Rattus norvegicus, the Net grain counts is -7.4. The IC50 with CCRF-CEM is 68 µM. In addition, in assay [1], the Relative activity came to 0.
